Test results taken from ChEMBL document CHEMBL1138022, “Structurally simplified macrolactone analogues of halichondrin B” (Bioorg Med Chem Lett, 2004).

Legend:
U-937 = experiment: In vitro inhibitory concentration required to inhibit the growth of U937 cells was determined by mitotic block reversibility assay; type: functional; settings: Homo sapiens
Procedure, shortened: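 Reversibility assay in human histiocytic lymphoma U937 cells. After drug washout, flow cytometry scored whether a complete mitotic block was still maintained 10 h later.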

P388 = experiment: Fold resistance calculated as the inhibition concentration ratio between retrovirally transformed P388/VMDRC.04 and parental P388 cells; type: functional
Procedure, shortened: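 P-glycoprotein-mediated efflux assessed in murine P388/VMDRC.04, a retrovirally transformed multidrug-resistant subline of P388/S leukemia cells, alongside parental P388 cells. Growth inhibition IC50 was measured in each line. Fold resistance is the IC50 ratio of P388/VMDRC.04 to parental P388.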

DLD-1 = experiment: In vitro inhibitory concentration required to inhibit the growth of DLD-1 cells under continuous exposure conditions for 3-4 days; type: functional, cell-based; settings: Homo sapiens
Procedure, shortened: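 Human colon cancer DLD-1 cells were exposed to compound continuously for 3–4 days and growth inhibition was measured. IC50 is given ± SEM, with n the number of experiments.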

| SMILES | IC99 (U-937) | FR (P388) | IC50 (DLD-1) |
| --- | --- | --- | --- |
| C=C1C[C@@H]2CC[C@@]34C[C@@H]5O[C@@H]6C(O[C@H]7CC[C@H](CC(=O)O[C@@H]8[C@@H](OC)[C@H](C[C@@H](O)CO)O[C@H]8C[C@H]8O[C@@H](CC[C@@H]1O2)C[C@@H](C)C8=C)O[C@@H]7[C@@H]6O3)[C@H]5O4 | 0.03 µM | 8.8 | 1.4 nM |
| C=C1C[C@@H]2CC[C@@]34C[C@@H]5O[C@@H]6C(O[C@H]7CC[C@H](CC(=O)O[C@@H]8[C@@H](OC)[C@@H](O)CO[C@H]8C[C@H]8O[C@@H](CC[C@@H]1O2)C[C@@H](C)C8=C)O[C@@H]7[C@@H]6O3)[C@H]5O4 | – | – | > 1000 nM |
| C=C1C[C@@H]2CC[C@@]34C[C@@H]5O[C@@H]6C(O[C@H]7CC[C@H](CC(=O)O[C@@H]8[C@@H](OC)[C@@H]9OC(C)(C)OC[C@@H]9O[C@H]8C[C@H]8O[C@@H](CC[C@@H]1O2)C[C@@H](C)C8=C)O[C@@H]7[C@@H]6O3)[C@H]5O4 | > 1 µM | 1.7 | 11 nM |
| C=C1C[C@@H]2CC[C@@]34C[C@@H]5O[C@@H]6C(O[C@H]7CC[C@H](CC(=O)O[C@H]8[C@@H](OC)[C@H](CC(O)CO)O[C@H]8C[C@H]8O[C@@H](CC[C@@H]1O2)C[C@@H](C)C8=C)O[C@@H]7[C@@H]6O3)[C@H]5O4 (some centres undefined) | – | – | > 1000 nM |
| C=C1C[C@@H]2CC[C@@]34C[C@@H]5O[C@@H]6C(O[C@H]7CC[C@H](CC(=O)O[C@@H]8[C@H](OC)[C@H](CC(O)CO)O[C@H]8C[C@H]8O[C@@H](CC[C@@H]1O2)C[C@@H](C)C8=C)O[C@@H]7[C@@H]6O3)[C@H]5O4 (some centres undefined) | – | – | 220 nM |
| C=C1C[C@@H]2CC[C@@]34C[C@@H]5O[C@@H]6C(O[C@H]7CC[C@H](CC(=O)O[C@@H]8[C@@H](OC)[C@@H](O)[C@H](CCO)O[C@H]8C[C@H]8O[C@@H](CC[C@@H]1O2)C[C@@H](C)C8=C)O[C@@H]7[C@@H]6O3)[C@H]5O4 | 0.1 µM | 12 | 1.8 nM |
| C=C1C[C@@H]2CC[C@@]34C[C@@H]5O[C@@H]6C(O[C@H]7CC[C@H](CC(=O)O[C@@H]8[C@@H](C)[C@H](O)[C@H](CCO)O[C@H]8C[C@H]8O[C@@H](CC[C@@H]1O2)C[C@@H](C)C8=C)O[C@@H]7[C@@H]6O3)[C@H]5O4 | 0.17 µM | 5.6 | 2.5 nM |
| C=C1C[C@@H]2CC[C@@]34C[C@@H]5O[C@@H]6C(O[C@H]7CC[C@H](CC(=O)O[C@@H]8[C@@H](OC)[C@H](C[C@@H](O)CC(O)CO)O[C@H]8C[C@H]8O[C@@H](CC[C@@H]1O2)C[C@@H](C)C8=C)O[C@@H]7[C@@H]6O3)[C@H]5O4 (some centres undefined) | 0.03 µM | 15 | 1.9 nM |
| C=C1C2C[C@@H]3O[C@@H](C[C@H](O)CO)[C@H](OC)[C@H]3OC(=O)C[C@H]3CC[C@@H]4OC5[C@H]6O[C@H]7C[C@](CC[C@H]8CC(=C)[C@H](CC[C@@H](C[C@H]1C)O2)O8)(OC6[C@H]4O3)O[C@H]57 | 0.1 µM | 8.2 | 6.4 nM |
| C=C1C[C@@H]2CC[C@@]34C[C@@H]5O[C@@H]6C(O[C@H]7CC[C@H](CC(=O)O[C@@H]8[C@@H](OC)[C@H](O)[C@H](CO)O[C@H]8C[C@H]8O[C@@H](CC[C@@H]1O2)C[C@@H](C)C8=C)O[C@@H]7[C@@H]6O3)[C@H]5O4 | 0.3 µM | 8.5 | 2.6 nM |
| C=C1C[C@@H]2CC[C@@]34C[C@@H]5O[C@@H]6C(O[C@H]7CC[C@H](CC(=O)O[C@@H]8[C@@H](OC)[C@@H](C[C@H](O)CO)O[C@H]8C[C@H]8O[C@@H](CC[C@@H]1O2)C[C@@H](C)C8=C)O[C@@H]7[C@@H]6O3)[C@H]5O4 | 0.015 µM | 6.2 | 0.67 nM |
| C=C1C[C@@H]2CC[C@@]34C[C@@H]5O[C@@H]6C(O[C@H]7CC[C@H](CC(=O)O[C@@H]8[C@@H](OC)[C@H](CO)O[C@H]8C[C@H]8O[C@@H](CC[C@@H]1O2)C[C@@H](C)C8=C)O[C@@H]7[C@@H]6O3)[C@H]5O4 | 0.1 µM | 2.8 | 1 nM |
| C=C1C[C@@H]2CC[C@@]34C[C@@H]5O[C@@H]6C(O[C@H]7CC[C@H](CC(=O)O[C@@H]8[C@@H](OCC)[C@@H](O)[C@H](CC(O)CO)O[C@H]8C[C@H]8O[C@@H](CC[C@@H]1O2)C[C@@H](C)C8=C)O[C@@H]7[C@@H]6O3)[C@H]5O4 (some centres undefined) | – | – | 490 nM |
| C=C1C[C@@H]2CC[C@@]34C[C@@H]5O[C@@H]6C(O[C@H]7CC[C@H](CC(=O)O[C@H]8C(CC9OC(CCC1O2)C[C@@H](C)C9=C)O[C@H]1C[C@H]2O[C@@]9(C[C@@H]%10O[C@]%11(C[C@H](C)[C@@H]%12O[C@H]([C@@H](O)C[C@@H](O)CO)C[C@@H]%12O%11)C[C@H](C)[C@@H]%10O9)C[C@H]2O[C@H]1[C@@H]8C)O[C@@H]7[C@@H]6O3)[C@H]5O4 (some centres undefined) | 0.025 µM | 2.8 | 0.74 nM |
| C=C1C[C@@H]2CC[C@@]34C[C@@H]5O[C@@H]6C(O[C@H]7CC[C@H](CC(=O)O[C@@H]8[C@@H](C)[C@@H]9O[C@H](CO)[C@@H](O)C[C@@H]9O[C@H]8C[C@H]8O[C@@H](CC[C@@H]1O2)C[C@@H](C)C8=C)O[C@@H]7[C@@H]6O3)[C@H]5O4 | 0.22 µM | 12 | 3.4 nM |
| C=C1C[C@@H]2CC[C@@]34C[C@@H]5O[C@@H]6C(O[C@H]7CC[C@H](CC(=O)O[C@@H]8[C@@H](OC)[C@@H](O)[C@H](CC(O)CO)O[C@H]8C[C@H]8O[C@@H](CC[C@@H]1O2)C[C@@H](C)C8=C)O[C@@H]7[C@@H]6O3)[C@H]5O4 (some centres undefined) | 0.053 µM | 23 | 19 nM |
| C=C1C[C@@H]2CC[C@@]34C[C@@H]5O[C@@H]6C(O[C@H]7CC[C@H](CC(=O)O[C@@H]8[C@@H](OC)[C@H](CCC(=O)C(F)(F)F)O[C@H]8C[C@H]8O[C@@H](CC[C@@H]1O2)C[C@@H](C)C8=C)O[C@@H]7[C@@H]6O3)[C@H]5O4 | 0.03 µM | 4.5 | 0.67 nM |
| C=C1C[C@@H]2CC[C@@]34C[C@@H]5O[C@@H]6C(O[C@H]7CC[C@H](CC(=O)O[C@@H]8[C@@H](OC)[C@H](CO)O[C@@H]8C[C@H]8O[C@@H](CC[C@@H]1O2)C[C@@H](C)C8=C)O[C@@H]7[C@@H]6O3)[C@H]5O4 | – | – | > 1000 nM |
| C=C1C[C@@H]2CC[C@@]34C[C@@H]5O[C@@H]6C(O[C@H]7CC[C@H](CC(=O)O[C@@H]8[C@@H](OC)[C@@H](O)[C@H](CO)O[C@H]8C[C@H]8O[C@@H](CC[C@@H]1O2)C[C@@H](C)C8=C)O[C@@H]7[C@@H]6O3)[C@H]5O4 | 0.065 µM | 13 | 2 nM |
| C=C1C2C[C@@H]3O[C@H](C[C@@H](O)CO)[C@H](OC)[C@H]3OC(=O)C[C@H]3CC[C@@H]4OC5[C@H]6O[C@H]7C[C@](CC[C@H]8CC(=C)[C@H](CC[C@@H](C[C@H]1C)O2)O8)(OC6[C@H]4O3)O[C@H]57 | 0.02 µM | 9.3 | 0.67 nM |
| C=C1C[C@@H]2CC[C@@]34C[C@@H]5O[C@@H]6C(O[C@H]7CC[C@H](CC(=O)O[C@@H]8[C@@H](OC)[C@H](O)[C@H](CCOC)O[C@H]8C[C@H]8O[C@@H](CC[C@@H]1O2)C[C@@H](C)C8=C)O[C@@H]7[C@@H]6O3)[C@H]5O4 | > 1 µM | 1.6 | 1.8 nM |
| C=C1C[C@@H]2CC[C@@]34C[C@@H]5O[C@@H]6C(O[C@H]7CC[C@H](CC(=O)O[C@@H]8[C@@H](OC)[C@@H](O)[C@@H](CC(O)CO)O[C@H]8C[C@H]8O[C@@H](CC[C@@H]1O2)C[C@@H](C)C8=C)O[C@@H]7[C@@H]6O3)[C@H]5O4 (some centres undefined) | 0.065 µM | 20 | 12 nM |
| C=C1C[C@@H]2CC[C@@]34C[C@@H]5O[C@@H]6C(O[C@H]7CC[C@H](CC(=O)O[C@@H]8[C@@H](OC)[C@H](CCO)O[C@H]8C[C@H]8O[C@@H](CC[C@@H]1O2)C[C@@H](C)C8=C)O[C@@H]7[C@@H]6O3)[C@H]5O4 | 0.1 µM | 2.8 | 0.97 nM |
